Reference: ChEMBL document CHEMBL1156693, “Novel N-(phosphonomethyl) glycine derivatives: Design, characterization and biological activity” (Eur J Med Chem, 2008)
Active and inactive are the calls of the source. No cut-off for these calls is given here.

Tests used:
Mus musculus [1] = assay: Clastogenic effect on C57BL mouse assessed as number of metaphase chromosomal breaks in bone marrow cells at 3.5 mg/kg, ip after 24 hrs; assay type: functional; conditions: route intraperitoneal
Procedure, shortened: (§1)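 Inbred male and female C57Bl mice (20.0 ± 1.5 g), groups of 3 males + 3 females, 5 controls given 0.9% NaCl. Single i.p. dose. Colchicine 40 mg/kg i.p. 1 h before femoral bone marrow harvest. Cells in 0.075 M KCl for 20 min at 37 °C, fixed in methanol–acetic acid (3:1), stained with 5% Giemsa. At least 50 metaphases scored per animal for breaks, fragments, centromere/centromeric and telomere/telomeric fusions. Mitotic index from 1500 cells per animal. Group mean ± SE.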

Mus musculus [2] = assay: Clastogenic effect on C57BL mouse assessed as number of metaphase chromosomal fragments in bone marrow cells at 3.5 mg/kg, ip after 24 hrs; assay type: functional; conditions: route intraperitoneal; procedure, shortened: as §1
Mus musculus [3] = assay: Clastogenic effect on C57BL mouse assessed as number of metaphase chromosomal centromere/centromeric fusion in bone marrow cells at 3.5 mg/kg, ip after 24 hrs; assay type: functional; conditions: route intraperitoneal; procedure, shortened: as §1
Mus musculus [4] = assay: Clastogenic effect on C57BL mouse assessed as number of metaphase chromosome telomere/telomeric fusion in bone marrow cells at 3.5 mg/kg, ip after 24 hrs; assay type: functional; conditions: route intraperitoneal; procedure, shortened: as §1
Mus musculus [5] = assay: Clastogenic effect on C57BL mouse assessed as bone marrow cells with abberation at 3.5 mg/kg, ip after 24 hrs; assay type: functional; conditions: route intraperitoneal; procedure, shortened: as §1
Mus musculus [6] = assay: Clastogenic effect on C57BL mouse assessed as mitotic index in bone marrow cells at 3.5 mg/kg, ip after 24 hrs; assay type: functional; conditions: route intraperitoneal; procedure, shortened: as §1
Mus musculus [7] = assay: Clastogenic effect on C57BL mouse assessed as number of metaphase chromosomal breaks in bone marrow cells at 10 mg/kg, ip after 24 hrs; assay type: functional; conditions: route intraperitoneal
Procedure, shortened: (§2)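 Inbred male and female C57Bl mice, groups of 3 males + 3 females, dosed i.p. (0.9% NaCl vehicle/negative control); mitomycin C 3.5 mg/kg positive control. Colchicine 40 mg/kg i.p. 1 h before femoral bone marrow harvest; hypotonic 0.075 M KCl 20 min at 37 °C, methanol-acetic acid fixation, Giemsa stain; ≥50 metaphases per animal scored; group mean ± SE.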

Mus musculus [8] = assay: Clastogenic effect on C57BL mouse assessed as number of metaphase chromosomal breaks in bone marrow cells at 10 mg/kg, ip after 48 hrs; assay type: functional; conditions: route intraperitoneal; procedure, shortened: as §2
Mus musculus [9] = assay: Clastogenic effect on C57BL mouse assessed as number of metaphase chromosomal breaks in bone marrow cells at 100 mg/kg, ip after 24 hrs; assay type: functional; conditions: route intraperitoneal; procedure, shortened: as §2
Mus musculus [10] = assay: Clastogenic effect on C57BL mouse assessed as number of metaphase chromosomal breaks in bone marrow cells at 100 mg/kg, ip after 48 hrs; assay type: functional; conditions: route intraperitoneal; procedure, shortened: as §2
Mus musculus [11] = assay: Clastogenic effect on C57BL mouse assessed as number of metaphase chromosomal fragments in bone marrow cells at 10 mg/kg, ip after 24 hrs; assay type: functional; conditions: route intraperitoneal; procedure, shortened: as §2
Mus musculus [12] = assay: Clastogenic effect on C57BL mouse assessed as number of metaphase chromosomal fragments in bone marrow cells at 10 mg/kg, ip after 48 hrs; assay type: functional; conditions: route intraperitoneal; procedure, shortened: as §2
Mus musculus [13] = assay: Clastogenic effect on C57BL mouse assessed as number of metaphase chromosomal fragments in bone marrow cells at 100 mg/kg, ip after 24 hrs; assay type: functional; conditions: route intraperitoneal; procedure, shortened: as §2
Mus musculus [14] = assay: Clastogenic effect on C57BL mouse assessed as number of metaphase chromosomal fragments in bone marrow cells at 100 mg/kg, ip after 48 hrs; assay type: functional; conditions: route intraperitoneal; procedure, shortened: as §2
Mus musculus [15] = assay: Clastogenic effect on C57BL mouse assessed as number of metaphase chromosomal centromere/centromeric fusion in bone marrow cells at 10 mg/kg, ip after 24 hrs; assay type: functional; conditions: route intraperitoneal; procedure, shortened: as §2
Mus musculus [16] = assay: Clastogenic effect on C57BL mouse assessed as number of metaphase chromosomal centromere/centromeric fusion in bone marrow cells at 10 mg/kg, ip after 48 hrs; assay type: functional; conditions: route intraperitoneal; procedure, shortened: as §2
Mus musculus [17] = assay: Clastogenic effect on C57BL mouse assessed as number of metaphase chromosomal centromere/centromeric fusion in bone marrow cells at 100 mg/kg, ip after 24 hrs; assay type: functional; conditions: route intraperitoneal; procedure, shortened: as §2
Mus musculus [18] = assay: Clastogenic effect on C57BL mouse assessed as number of metaphase chromosomal centromere/centromeric fusion in bone marrow cells at 100 mg/kg, ip after 48 hrs; assay type: functional; conditions: route intraperitoneal; procedure, shortened: as §2
Mus musculus [19] = assay: Clastogenic effect on C57BL mouse assessed as number of metaphase chromosome telomere/telomeric fusion in bone marrow cells at 10 mg/kg, ip after 24 hrs; assay type: functional; conditions: route intraperitoneal; procedure, shortened: as §2
Mus musculus [20] = assay: Clastogenic effect on C57BL mouse assessed as number of metaphase chromosome telomere/telomeric fusion in bone marrow cells at 10 mg/kg, ip after 48 hrs; assay type: functional; conditions: route intraperitoneal; procedure, shortened: as §2
Mus musculus [21] = assay: Clastogenic effect on C57BL mouse assessed as number of metaphase chromosome telomere/telomeric fusion in bone marrow cells at 100 mg/kg, ip after 24 hrs; assay type: functional; conditions: route intraperitoneal; procedure, shortened: as §2
Mus musculus [22] = assay: Clastogenic effect on C57BL mouse assessed as number of metaphase chromosome telomere/telomeric fusion in bone marrow cells at 100 mg/kg, ip after 48 hrs; assay type: functional; conditions: route intraperitoneal; procedure, shortened: as §2
Mus musculus [23] = assay: Clastogenic effect on C57BL mouse assessed as bone marrow cells with abberation at 10 mg/kg, ip after 24 hrs; assay type: functional; conditions: route intraperitoneal; procedure, shortened: as §2
Mus musculus [24] = assay: Clastogenic effect on C57BL mouse assessed as bone marrow cells with abberation at 10 mg/kg, ip after 48 hrs; assay type: functional; conditions: route intraperitoneal; procedure, shortened: as §2
Mus musculus [25] = assay: Clastogenic effect on C57BL mouse assessed as bone marrow cells with abberation at 100 mg/kg, ip after 24 hrs; assay type: functional; conditions: route intraperitoneal; procedure, shortened: as §2
Mus musculus [26] = assay: Clastogenic effect on C57BL mouse assessed as bone marrow cells with abberation at 100 mg/kg, ip after 48 hrs; assay type: functional; conditions: route intraperitoneal; procedure, shortened: as §2
Mus musculus [27] = assay: Clastogenic effect on C57BL mouse assessed as mitotic index in bone marrow cells at 10 mg/kg, ip after 24 hrs; assay type: functional; conditions: route intraperitoneal
Procedure, shortened: (§3)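 C57Bl mice (3 males + 3 females per group) given compound i.p.; saline controls. Colchicine 40 mg/kg i.p. 1 h before bone marrow harvest from femur; hypotonic KCl, fixed, Giemsa-stained slides. Mitotic index = dividing cells counted among 1500 cells per animal; per-animal values averaged as group mean ± SE.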

Mus musculus [28] = assay: Clastogenic effect on C57BL mouse assessed as mitotic index in bone marrow cells at 10 mg/kg, ip after 48 hrs; assay type: functional; conditions: route intraperitoneal; procedure, shortened: as §3
Mus musculus [29] = assay: Clastogenic effect on C57BL mouse assessed as mitotic index in bone marrow cells at 100 mg/kg, ip after 24 hrs; assay type: functional; conditions: route intraperitoneal; procedure, shortened: as §3
Mus musculus [30] = assay: Clastogenic effect on C57BL mouse assessed as mitotic index in bone marrow cells at 100 mg/kg, ip after 48 hrs; assay type: functional; conditions: route intraperitoneal; procedure, shortened: as §3
HL-60 = assay: Cytotoxicity against human HL60 cells after 72 hrs by MTT assay; assay type: functional, cell-based; conditions: HL-60, 72 h
Procedure, shortened: (§4)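 Cells at 37 °C, 5% CO2; 293T in DMEM, others in RPMI 1640, both with 2 mM L-glutamine and 10% FCS. Seeded 10⁴ cells/well, 24 h preincubation, then compounds 0.195–200 µM (DMSO ≤1% final) for 72 h continuous. MTT added, 4 h, formazan dissolved in 5% formic acid-acidified DMSO, absorbance read; IC50 = concentration giving 50% survival decrease.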

LAMA-84 = assay: Cytotoxicity against human LAMA-84 cells after 72 hrs by MTT assay; assay type: functional, cell-based; conditions: LAMA-84, 72 h; procedure, shortened: as §4
K562 = assay: Cytotoxicity against human K562 cells after 72 hrs by MTT assay; assay type: functional, cell-based; conditions: K562, 72 h; procedure, shortened: as §4
DOHH-2 [31] = assay: Cytotoxicity against human DOHH2 cells after 72 hrs by MTT assay; assay type: functional, cell-based; conditions: DOHH-2, 72 h; procedure, shortened: as §4
HD-MY-Z = assay: Cytotoxicity against human HD-MY-Z cells after 72 hrs by MTT assay; assay type: functional, cell-based; procedure, shortened: as §4
EJ = assay: Cytotoxicity against human EJ cells after 72 hrs by MTT assay; assay type: functional, cell-based; procedure, shortened: as §4
[32] = Cytotoxicity against human 293T after 72 hrs by MTT assay; assay type: cell-based; conditions: HEK-293T; procedure, shortened: as §4
DOHH-2 [33] = assay: Induction of apoptosis in human DOHH2 cells assessed as increase in histone-associated oligonucleotide level after 24 hrs by ELISA; assay type: functional, cell-based
Procedure, shortened: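 DOHH-2 cells exposed 24 h to equitoxic compound concentrations versus untreated control; cytosolic fractions of 1 × 10⁴ cells used in sandwich ELISA (anti-histone capture, peroxidase-conjugated anti-DNA detection) for histone-associated DNA fragments, read at 405 nm; means ± SD of three independent experiments.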

Row | SMILES | Activity (Mus musculus [7]) | Activity (Mus musculus [8]) | Activity (Mus musculus [9]) | Activity (Mus musculus [10]) | Activity (Mus musculus [11]) | Activity (Mus musculus [12]) | Activity (Mus musculus [13]) | Activity (Mus musculus [14]) | Activity (Mus musculus [15]) | Activity (Mus musculus [16]) | Activity (Mus musculus [17]) | Activity (Mus musculus [18]) | Activity (Mus musculus [19]) | Activity (Mus musculus [20]) | Activity (Mus musculus [21]) | Activity (Mus musculus [22]) | Activity (Mus musculus [23]) | Activity (Mus musculus [24]) | Activity (Mus musculus [25]) | Activity (Mus musculus [26]) | further results
1 | CO[C@@]12[C@H](COC(N)=O)C3=C(C(=O)C(C)=C(N)C3=O)N1C[C@@H]1N[C@@H]12 [MITOMYCIN] |  |  |  |  |  |  |  |  |  |  |  |  |  |  |  |  |  |  |  |  | Activity (Mus musculus [1]): 10; Activity (Mus musculus [2]): 13; Activity (Mus musculus [3]): 11; Activity (Mus musculus [4]): 0; Activity (Mus musculus [5]): 46.67%; Activity (Mus musculus [6]): 5.49%
2 | COP(=O)(CNC1(C(=O)O)CCCCCC1)OC | 3 | 0 | 7 | 4 | 0 | 0 | 0 | 0 | 7 | 3 | 3 | 3 | 0 | 0 | 0 | 0 | 2.85% | 1% | 3.33% | 2.72% | Activity (Mus musculus [27]): 14.37%; Activity (Mus musculus [28]): 9.58%; Activity (Mus musculus [29]): 13.24%; Activity (Mus musculus [30]): 12%; IC50 (HL-60): 85.9 µM; IC50 (LAMA-84): 91.2 µM; IC50 (K562): 101 µM; IC50 (DOHH-2 [31]): 88.1 µM; IC50 (HD-MY-Z): 169 µM; IC50 (EJ): 151 µM; IC50 [32]: > 200 µM
3 | COP(=O)(CNC1(C(=O)O)CCCCCCCCCCC1)OC | 4 | 2 | 4 | 6 | 2 | 1 | 0 | 6 | 11 | 12 | 11 | 11 | 0 | 0 | 0 | 2 | 5.57% | 5% | 4.29% | 10% | Activity (Mus musculus [27]): 11.13%; Activity (Mus musculus [28]): 8.6%; Activity (Mus musculus [29]): 11.82%; Activity (Mus musculus [30]): 12.82%; IC50 (HL-60): 41.4 µM; IC50 (LAMA-84): 67.3 µM; IC50 (K562): 47.1 µM; IC50 (DOHH-2 [31]): 20.1 µM; IC50 (HD-MY-Z): 67.3 µM; IC50 (EJ): 111 µM; IC50 [32]: 159 µM; Activity (DOHH-2 [33]): Active
